Laboratory results: ChEMBL document CHEMBL2396626, “Exploiting drug-resistant enzymes as tools to identify thienopyrimidinone inhibitors of human immunodeficiency virus reverse transcriptase-associated ribonuclease H” (J Med Chem, 2013)
The source made the active and inactive calls. No cut-off for these calls is given here.

Experiments:
[1] = Inhibition of RNase H activity of HIV-1 reverse transcriptase p66/p51 R284A mutant using 18 nucleotide 3'-fluorescein-labeled RNA/18 nucleotide 5'-dabsyl-labeled DNA hybrid as substrate after 10 mins by fluorescence spectrometric analysis; set-up: species or system Human immunodeficiency virus 1
[2] = Selectivity ratio of CC50 for human CEM-SS cells to EC50 for Human immunodeficiency virus 1 RF isolate; type: ADME, cell-based
[3] = Inhibition of RNase H activity of HIV-1 reverse transcriptase p66/p51 T286A mutant using 18 nucleotide 3'-fluorescein-labeled RNA/18 nucleotide 5'-dabsyl-labeled DNA hybrid as substrate after 10 mins by fluorescence spectrometric analysis; set-up: species or system Human immunodeficiency virus 1
[4] = biological target: Human immunodeficiency virus type 1 integrase (Human immunodeficiency virus 1) (UniProt Q7ZJM1); test: Inhibition of HIV-1 integrase using DNA duplex as substrate at 50 uM preincubated for 10 mins prior to substrate addition measured after 1 hr
CEM-SS = test: Cytotoxicity against human CEM-SS cells by XTT assay; type: cell-based
Outline: (§1)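 Cytopathic-protection format: HIV-1 RF isolate in human T-cell line CEM-SS, with cell viability read by XTT-based assay.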

[5] = Inhibition of RNase H activity of HIV-1 reverse transcriptase p66/p51 C280A mutant using 18 nucleotide 3'-fluorescein-labeled RNA/18 nucleotide 5'-dabsyl-labeled DNA hybrid as substrate after 10 mins by fluorescence spectrometric analysis; set-up: species or system Human immunodeficiency virus 1
[6] = biological target: Human immunodeficiency virus type 1 reverse transcriptase (Human immunodeficiency virus 1) (UniProt Q72547); test: Binding affinity to HIV-1 reverse transcriptase p66/p51 assessed as decrease in melting temperature at 10 uM by differential scanning fluorimetric analysis in presence of Mg2+
[7] = biological target: Human immunodeficiency virus type 1 reverse transcriptase (Human immunodeficiency virus 1, UniProt Q72547); test: Inhibition of RNase H activity of wild type HIV-1 reverse transcriptase using 18 nucleotide 3'-fluorescein-labeled RNA/18 nucleotide 5'-dabsyl-labeled DNA hybrid as substrate after 10 mins by fluorescence spectrometric analysis
[8] = Inhibition of RNase H activity of HIV-1 reverse transcriptase p66/p51 V276A mutant using 18 nucleotide 3'-fluorescein-labeled RNA/18 nucleotide 5'-dabsyl-labeled DNA hybrid as substrate after 10 mins by fluorescence spectrometric analysis; set-up: species or system Human immunodeficiency virus 1
[9] = test system: Human immunodeficiency virus 1; test: Antiviral activity against Human immunodeficiency virus 1 RF isolate infected in human CEM-SS cells by XTT assay; type: functional, organism-based; outline: as §1
[10] = test system: Human immunodeficiency virus 1; test: Inhibition of HIV-1 DNA-dependent DNA polymerase using DNA duplex as substrate at 50 uM after 15 mins by PAGE relative to control
[11] = test system: Human immunodeficiency virus type 1 reverse transcriptase (Human immunodeficiency virus 1), Q72547 [K103N]; test: Inhibition of HIV-1 reverse transcriptase K103N mutant at 50 uM
[12] = test system: Human immunodeficiency virus type 1 reverse transcriptase (Human immunodeficiency virus 1), Q72547 [Y181C]; test: Inhibition of HIV-1 reverse transcriptase Y181C mutant at 50 uM
[13] = biological target: Human immunodeficiency virus type 1 reverse transcriptase (Human immunodeficiency virus 1) (UniProt Q72547); test: Binding affinity to HIV-1 reverse transcriptase p66/p51-RNA/DNA hybrid complex assessed as decrease in melting temperature at 10 uM by differential scanning fluorimetric analysis in presence of Mg2+
[14] = biological target: Human immunodeficiency virus type 1 reverse transcriptase (Human immunodeficiency virus 1) (UniProt Q72547); test: Inhibition of RNase H activity of HIV-1 reverse transcriptase using 18 nucleotide 3'-fluorescein-labeled RNA/18 nucleotide 5'-dabsyl-labeled DNA hybrid as substrate by Yonetani-Theorell plot analysis in presence of beta-thujaplicinol
Outline: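 Yonetani-Theorell: RNase H rates at 250 nM RNA/DNA substrate, fixed enzyme, thienopyrimidinone 0–5 μM against β-thujaplicinol 0, 0.125, 0.25, 0.5, 1 μM; hydrolysis started with substrate, monitored 60 min; V0/Vi plotted and fitted to two-inhibitor equation with interaction term.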

[15] = biological target: Human immunodeficiency virus type 1 reverse transcriptase (Human immunodeficiency virus 1) (UniProt Q72547); conditions: 500 uM

Chain of Human immunodeficiency virus type 1 integrase (Human immunodeficiency virus 1) (Q7ZJM1 as listed by the source): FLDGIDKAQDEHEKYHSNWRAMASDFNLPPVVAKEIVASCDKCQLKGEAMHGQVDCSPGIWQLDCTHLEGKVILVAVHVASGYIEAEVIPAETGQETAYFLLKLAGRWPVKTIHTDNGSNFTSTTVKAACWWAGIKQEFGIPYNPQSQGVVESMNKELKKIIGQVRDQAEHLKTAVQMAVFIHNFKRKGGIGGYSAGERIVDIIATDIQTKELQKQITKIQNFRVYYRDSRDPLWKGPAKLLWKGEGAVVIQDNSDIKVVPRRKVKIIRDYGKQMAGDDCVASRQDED

SMILES | IC50 [1] [nM] | IC50 [3] [nM] | IC50 [5] [nM] | IC50 [7] [nM] | IC50 [8] [nM] | other results
CCCc1c(C)sc2nc(-c3cccc(O)c3O)[nH]c(=O)c12 | 3500 | 5700 | 2900 | 1700 | 4100 | Ratio CC50/EC50 [2]: 4; inhibition [4]: inactive; CC50 (CEM-SS): 12400 nM; ΔTm [6]: 0.5 °C; EC50 [9]: 3100 nM
Cc1sc2nc(-c3ccccc3)[nH]c(=O)c2c1C | – | – | – | 11300 | – | –
O=c1[nH]c(-c2ccc(O)c(O)c2)nc2sc3c(c12)CCC3 | 470 | 370 | 260 | 320 | 210 | inhibition [10]: > 60%; inhibition [4]: inactive; inhibition [11]: Active; ΔTm [6]: 0.5 °C; inhibition [12]: Active
Cc1sc2nc(-c3cc(O)c(O)cc3O)[nH]c(=O)c2c1C | – | – | – | 1600 | – | –
Cc1sc2nc(-c3cccc(C(F)(F)F)c3)[nH]c(=O)c2c1C | – | – | – | > 50000 | – | –
O=c1[nH]c(-c2cc(O)ccc2O)nc2sc3c(c12)CCCCC3 | – | – | – | 1700 | – | –
Cc1sc2nc(-c3cc(C(F)(F)F)cc(C(F)(F)F)c3)[nH]c(=O)c2c1C | – | – | – | > 50000 | – | –
Cc1sc2nc(-c3cccc([N+](=O)[O-])c3)[nH]c(=O)c2c1C | 340 | – | > 50000 | 1500 | 260 | –
Cc1sc2nc(-c3cc(O)c(O)c(O)c3)[nH]c(=O)c2c1C | – | – | – | 690 | – | –
CCCCc1c(C)sc2nc(-c3ccc(O)c(O)c3)[nH]c(=O)c12 | 1200 | 1100 | 490 | 420 | 910 | Ratio CC50/EC50 [2]: 3.2; inhibition [10]: > 60%; inhibition [4]: inactive; CC50 (CEM-SS): 25400 nM; inhibition [11]: Active; ΔTm [6]: 0.5 °C; inhibition [12]: Active; EC50 [9]: 7900 nM
O=c1[nH]c(-c2ccc(C(F)(F)F)cc2)nc2sc3c(c12)CCCCC3 | 540 | 7200 | 10600 | 3100 | 530 | –
Cc1sc2nc(-c3ccc(C(=O)O)cc3)[nH]c(=O)c2c1C | – | – | – | 1600 | – | –
O=C(O)c1ccc(-c2nc3sc4c(c3c(=O)[nH]2)CCCCC4)cc1 | 950 | 32000 | > 50000 | 1900 | 460 | –
O=c1[nH]c(-c2cc(O)cc(O)c2)nc2sc3c(c12)CCCCC3 | – | – | – | 2600 | – | –
Cc1sc2nc(-c3ccc(C(F)(F)F)cc3)[nH]c(=O)c2c1C | 230 | 7500 | > 50000 | 1300 | 310 | –
O=c1[nH]c(-c2cccc(O)c2O)nc2sc3c(c12)CCCCC3 | 2900 | 3600 | 1600 | 1800 | 2800 | Ratio CC50/EC50 [2]: 3.6; CC50 (CEM-SS): 9800 nM; ΔTm [6]: 0.5 °C; EC50 [9]: 2700 nM
Cc1sc2nc(-c3ccc(F)c(F)c3)[nH]c(=O)c2c1C | – | – | – | > 50000 | – | –
Cc1sc2nc(-c3ccc(Cl)c([N+](=O)[O-])c3)[nH]c(=O)c2c1C | – | – | – | 12000 | – | –
O=c1[nH]c(-c2ccc(O)c(O)c2)nc2sc3c(c12)CCCCCC3 | 280 | 290 | 230 | 260 | 110 | inhibition [10]: > 60%; inhibition [4]: inactive; inhibition [11]: Active; ΔTm [6]: 0.5 °C; inhibition [12]: Active
Cc1sc2nc(-c3cccnc3)[nH]c(=O)c2c1C | – | – | – | 8300 | – | –
O=c1[nH]c(-c2ccc(O)cc2)nc2sc3c(c12)CCCCC3 | 650 | 6600 | 15800 | 3200 | 640 | –

SMILES | IC50 [1] [nM] | IC50 [3] [nM] | IC50 [5] [nM] | IC50 [7] [nM] | IC50 [8] [nM] | other results
Cc1sc2nc(-c3ccc(O)cc3)[nH]c(=O)c2c1C | 200 | 3700 | > 50000 | 790 | 140 | –
O=c1[nH]c(-c2ccc(O)cc2O)nc2sc3c(c12)CCCCC3 | – | – | – | 9300 | – | –
Cc1sc2nc(-c3cc(O)cc(O)c3)[nH]c(=O)c2c1C | – | – | – | 5200 | – | –
Cc1sc2nc(-c3cccc(O)c3)[nH]c(=O)c2c1C | – | – | – | > 50000 | – | –
O=c1[nH]c(-c2ccc(O)c(O)c2)nc2sc3c(c12)CCCC3 | 920 | 460 | 290 | 370 | 410 | inhibition [10]: > 60%; inhibition [4]: inactive; inhibition [11]: Active; ΔTm [6]: 0.5 °C; inhibition [12]: Active
Cc1sc2nc(-c3ccc([N+](=O)[O-])o3)[nH]c(=O)c2c1C | – | – | – | 16900 | – | –
Cc1sc2nc(-c3ccc(O)c(F)c3)[nH]c(=O)c2c1C | – | – | – | > 50000 | – | –
Cc1sc2nc(-c3cc4ccccc4[nH]3)[nH]c(=O)c2c1C | 120 | 960 | > 50000 | 480 | 160 | –
O=c1[nH]c(-c2ccc(O)c(O)c2)nc2sc3c(c12)CCCCC3 | 550 | 360 | 260 | 290 | 370 | ΔTm [13]: 5.9 °C; Ratio CC50/EC50 [2]: 4.3; inhibition [4]: inactive; CC50 (CEM-SS): 6800 nM; ΔTm [6]: 0.5 °C; inhibition [14]: Active; EC50 [9]: 1600 nM
CC(C)c1ccc(O)c(=O)c(O)c1 | – | – | – | – | – | ΔTm [15]: 2 °C; ΔTm [6]: 0.5 °C
COc1cc(-c2nc3sc(C)c(C)c3c(=O)[nH]2)ccc1O | – | – | – | > 50000 | – | –
Cc1sc2nc(-c3cc(O)ccc3O)[nH]c(=O)c2c1C | – | – | – | 9300 | – | –
COc1ccc(-c2nc3sc(C)c(C)c3c(=O)[nH]2)cc1 | – | – | – | 9100 | – | –
Cc1sc2nc(-c3ccc(O)c(O)c3)[nH]c(=O)c2c1C | 300 | 280 | 320 | 260 | 390 | ΔTm [13]: 5.8 °C; Ratio CC50/EC50 [2]: 2.3; inhibition [4]: inactive; CC50 (CEM-SS): 8900 nM; ΔTm [6]: 0.5 °C; inhibition [14]: Active; EC50 [9]: 3800 nM
O=c1[nH]c(-c2ccccc2)nc2sc3c(c12)CCCCC3 | 1300 | 27900 | 41400 | 4100 | 960 | –
Cc1sc2nc(-c3ccc([N+](=O)[O-])cc3)[nH]c(=O)c2c1C | – | – | – | – | – | ΔTm [6]: 0.5 °C
CCCc1c(CC)sc2nc(-c3ccc(O)c(O)c3)[nH]c(=O)c12 | 1400 | 820 | 500 | 590 | 760 | Ratio CC50/EC50 [2]: 3.7; inhibition [10]: > 60%; inhibition [4]: inactive; CC50 (CEM-SS): 33700 nM; inhibition [11]: Active; ΔTm [6]: 0.5 °C; inhibition [12]: Active; EC50 [9]: 9200 nM
Cc1sc2nc(-c3ccccn3)[nH]c(=O)c2c1C | – | – | – | 4200 | – | –
COc1ccc(-c2nc3sc(C)c(C)c3c(=O)[nH]2)cc1OC | – | – | – | 12600 | – | –
CCCc1c(C)sc2nc(-c3ccc(O)c(O)c3)[nH]c(=O)c12 | 800 | 570 | 370 | 490 | 560 | Ratio CC50/EC50 [2]: 5.9; CC50 (CEM-SS): 11200 nM; ΔTm [6]: 0.5 °C; EC50 [9]: 1900 nM
